Article PMC3703919 (Clinical cancer research : an official journal of the …, 2009)

Columns and labels:
[1] = Pharmacokinetics: plasma Ang-; assay type: in vivo, human
[2] = system: patients with advanced solid tumors; assay: Phase I dose escalation: toxicity assessment; assay type: in vivo, human
In short: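 Cohorts of three started at 100 μg/kg s.c. daily ×5 per 21-d cycle, with planned levels of 100–1,000 μg/kg. One DLT expanded a cohort to six. DLT was grade ≥3 toxicity at least possibly treatment-related, and MTD allowed ≤1/6 with DLT. Exam and labs ran weekly in cycle 1, then on day 1 of later cycles, graded by CTCAE v3.0.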

[3] = 18 patients, 100-700 μg/kg s.c. daily x5 every 21 d, CTCAE v3.0, count

CC[C@H](C)[C@H](NC(=O)[C@H](Cc1ccc(O)cc1)NC(=O)[C@@H](NC(=O)[C@H](CCCNC(=N)N)NC(=O)[C@@H](N)CC(=O)O)C(C)C)C(=O)N[C@@H](Cc1c[nH]cn1)C(=O)N1CCC[C@H]1C(=O)O [Ang-(1-7), Angiotensin-(1-7)]
Tmax ([1]; human, sc): 1 h
dose-dependent increases in drug exposure ([1]; s.c. 100-700 μg/kg, RIA): observed only at the highest dose level
SAE possibly related to Ang-(1-7) ([2]; 400 μg/kg, one patient with metastatic pancreatic cancer, first cycle): grade 3 deep vein thrombosis
dose-limiting toxicities encountered ([2]; 700 μg/kg dose): stroke (grade 4) and reversible cranial neuropathy (grade 3)
Cerebrovascular ischemia, grade 2, adverse events at least possibly related to treatment [2, 3]: 0
Cerebrovascular ischemia, grade 3, adverse events at least possibly related to treatment [2, 3]: 0
Cerebrovascular ischemia, grade 4, adverse events at least possibly related to treatment [2, 3]: 1
Cerebrovascular ischemia, total, adverse events at least possibly related to treatment [2, 3]: 1
Fatigue, grade 2, adverse events at least possibly related to treatment [2, 3]: 2
Fatigue, grade 3, adverse events at least possibly related to treatment [2, 3]: 0
Fatigue, grade 4, adverse events at least possibly related to treatment [2, 3]: 0
Fatigue, total, adverse events at least possibly related to treatment [2, 3]: 2
Gingival regression, grade 2, adverse events at least possibly related to treatment [2, 3]: 1
Gingival regression, grade 3, adverse events at least possibly related to treatment [2, 3]: 0
Gingival regression, grade 4, adverse events at least possibly related to treatment [2, 3]: 0
Gingival regression, total, adverse events at least possibly related to treatment [2, 3]: 1
Hypocalcemia, grade 2, adverse events at least possibly related to treatment [2, 3]: 1
Hypocalcemia, grade 3, adverse events at least possibly related to treatment [2, 3]: 0
Hypocalcemia, grade 4, adverse events at least possibly related to treatment [2, 3]: 0
Hypocalcemia, total, adverse events at least possibly related to treatment [2, 3]: 1
Muscle weakness, grade 2, adverse events at least possibly related to treatment [2, 3]: 1
Muscle weakness, grade 3, adverse events at least possibly related to treatment [2, 3]: 0
Muscle weakness, grade 4, adverse events at least possibly related to treatment [2, 3]: 0
Muscle weakness, total, adverse events at least possibly related to treatment [2, 3]: 1
Musculoskeletal pain, grade 2, adverse events at least possibly related to treatment [2, 3]: 2
Musculoskeletal pain, grade 3, adverse events at least possibly related to treatment [2, 3]: 0
Musculoskeletal pain, grade 4, adverse events at least possibly related to treatment [2, 3]: 0
Musculoskeletal pain, total, adverse events at least possibly related to treatment [2, 3]: 2
Neuropathy, cranial, grade 2, adverse events at least possibly related to treatment [2, 3]: 0
Neuropathy, cranial, grade 3, adverse events at least possibly related to treatment [2, 3]: 1
Neuropathy, cranial, grade 4, adverse events at least possibly related to treatment [2, 3]: 0
Neuropathy, cranial, total, adverse events at least possibly related to treatment [2, 3]: 1
Orthostasis, grade 2, adverse events at least possibly related to treatment [2, 3]: 1
Orthostasis, grade 3, adverse events at least possibly related to treatment [2, 3]: 0
Orthostasis, grade 4, adverse events at least possibly related to treatment [2, 3]: 0
Orthostasis, total, adverse events at least possibly related to treatment [2, 3]: 1
Thrombosis/thrombus/embolism, grade 2, adverse events at least possibly related to treatment [2, 3]: 0
Thrombosis/thrombus/embolism, grade 3, adverse events at least possibly related to treatment [2, 3]: 1
Thrombosis/thrombus/embolism, grade 4, adverse events at least possibly related to treatment [2, 3]: 0
Thrombosis/thrombus/embolism, total, adverse events at least possibly related to treatment [2, 3]: 1
hematologic toxicity ([2]; all dose levels 100-700 μg/kg, 18 patients): No hematologic toxicity was observed
bleeding complications or episodes of hypertension ([2]; all dose levels, 18 patients): No bleeding complications or episodes of hypertension were observed
patients with mild muscle cramps ([2]; all dose levels, 18 patients): three
treatment-related deaths ([2]; all dose levels, 18 patients): no treatment-related deaths
recommended phase II dose ([2]; s.c. once daily for 5 consecutive days on a 3-week cycle): 0.4 mg/kg
